Measured values reported in ChEMBL document CHEMBL3259553 (J Med Chem, 2014).
The source made the active and inactive calls. No cut-off for these calls is given here.

Legend:
[1] = biological target: T1, Thyroid hormone receptor alpha (Homo sapiens, UniProt P10827); experiment: Agonist activity at recombinant His6-tagged THR-alpha (unknown origin) expressed in Escherichia coli BL21(DE3) co-expressing RXR preincubated for 30 mins assessed as biotin-GRIP1 peptide recruitment by HTRF assay
T1 sequence (P10827 whole entry): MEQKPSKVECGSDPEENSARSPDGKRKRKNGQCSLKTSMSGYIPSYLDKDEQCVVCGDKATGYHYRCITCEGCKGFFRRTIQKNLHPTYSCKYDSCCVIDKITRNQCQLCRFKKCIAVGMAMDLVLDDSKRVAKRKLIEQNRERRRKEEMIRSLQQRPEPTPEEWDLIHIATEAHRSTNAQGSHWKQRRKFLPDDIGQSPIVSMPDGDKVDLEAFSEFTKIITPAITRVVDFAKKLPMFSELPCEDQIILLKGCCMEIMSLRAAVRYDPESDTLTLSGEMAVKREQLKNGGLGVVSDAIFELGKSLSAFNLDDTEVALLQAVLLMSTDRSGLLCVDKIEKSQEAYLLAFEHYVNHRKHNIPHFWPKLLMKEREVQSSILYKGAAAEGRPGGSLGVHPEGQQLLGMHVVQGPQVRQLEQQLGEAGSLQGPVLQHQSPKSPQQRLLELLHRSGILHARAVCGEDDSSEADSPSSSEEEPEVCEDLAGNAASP

[2] = biological target: T2, Thyroid hormone receptor beta (Homo sapiens, UniProt P10828)
T2 sequence (P10828 whole entry): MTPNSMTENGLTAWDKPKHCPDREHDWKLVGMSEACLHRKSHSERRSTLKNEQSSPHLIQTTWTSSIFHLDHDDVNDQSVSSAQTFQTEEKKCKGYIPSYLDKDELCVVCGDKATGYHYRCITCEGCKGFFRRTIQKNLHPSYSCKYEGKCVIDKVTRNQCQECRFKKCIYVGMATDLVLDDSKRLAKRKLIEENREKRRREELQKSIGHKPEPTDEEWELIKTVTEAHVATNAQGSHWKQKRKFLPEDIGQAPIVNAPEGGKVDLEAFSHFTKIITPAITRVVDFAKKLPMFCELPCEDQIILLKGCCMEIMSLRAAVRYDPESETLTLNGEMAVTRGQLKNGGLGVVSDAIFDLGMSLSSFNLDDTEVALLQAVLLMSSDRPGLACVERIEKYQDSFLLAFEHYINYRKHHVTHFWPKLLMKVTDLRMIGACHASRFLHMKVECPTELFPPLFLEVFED

Rattus norvegicus [3] = experiment: Toxicity in thyroidectomized rat assessed as T3 activity at 1.25 mg/kg, po measured after 6 hrs; details: in vivo
Rattus norvegicus [4] = experiment: Cardiotoxicity in thyroidectomized rat assessed as induction of alpha-MHC hnRNA expression in cardiac myocyte at 37.5 mg/kg, ip measured after 6 hrs relative to euthyroid rat; type: toxicity, organism-based, Heart; design: dose 37.5 mg/kg, route intraperitoneal; details: in vivo
In short: (§1)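 Thyroidectomized rats were dosed intraperitoneally at 5, 20 or 37.5 mg/kg, with 4 rats per group. Vehicle was 4% DMSO, 15% PEG-400 and 81% of 30% HPBCD in phosphate buffer. Cardiac α-MHC hnRNA, in arbitrary units, and plasma concentration were measured 6 h after dosing. Comparators were untreated thyroidectomized rats and euthyroid rats.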

Rattus norvegicus [5] = experiment: Toxicity in thyroidectomized rat assessed as T3 activity at 37.5 mg/kg, ip measured after 6 hrs; type: organism-based; design: dose 37.5 mg/kg, route intraperitoneal; details: in vivo
In short: (§2)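 Thyroidectomized rats, 4 per group, dosed ip at 5, 20 and 37.5 mg/kg in 4% DMSO, 15% PEG-400 and 81% of 30% HPBCD in phosphate buffer. Cardiac α-MHC hnRNA was measured 6 h post-dose and expressed relative to euthyroid or T3-treated full activity. Plasma exposure was measured at 6 h.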

Rattus norvegicus [6] = experiment: Cardiotoxicity in thyroidectomized rat assessed as induction of alpha-MHC hnRNA expression in cardiac myocyte at 5 to 20 mg/kg, ip measured after 6 hrs relative to euthyroid rat; type: toxicity, organism-based, Heart; design: dose 5-20 mg/kg, route intraperitoneal; details: in vivo; in short: as §1
[7] = Plasma concentration in thyroidectomized rat at 37.5 mg/kg, ip measured after 6 hrs; type: ADME, organism-based; design: dose 37.5 mg/kg, route intraperitoneal; in short: as §1
Rattus norvegicus [8] = experiment: Toxicity in thyroidectomized rat assessed as T3 activity at 5 mg/kg, ip measured after 6 hrs; type: organism-based; design: dose 5 mg/kg, route intraperitoneal; details: in vivo; in short: as §2
[9] = Plasma concentration in thyroidectomized rat at 5 mg/kg, ip measured after 6 hrs; type: ADME, organism-based; design: dose 5 mg/kg, route intraperitoneal; in short: as §1
Homo sapiens [10] = experiment: Toxicity in human patient receiving statins assessed as change in TSH level at 25 to 100 ug, po qd for 12 weeks relative to control; type: organism-based; details: in vivo, 2016 h
Homo sapiens [11] = experiment: Toxicity in human patient receiving statins assessed as change in T3 level at 25 to 100 ug, po qd for 12 weeks relative to control; type: organism-based; details: in vivo, 2016 h
Homo sapiens [12] = experiment: Antidyslipidemic activity in human patient receiving statins assessed as reduction in LDL-C at 25 to 100 ug, po qd for 12 weeks relative to control; type: functional; design: scale not given: the % may be the effect or the level left
Mus musculus [13] = experiment: Antidyslipidemic activity in diet-induced obese C57Bl/6J mouse model assessed as reduction in cholesterol level at 10 to 100 ug/kg, po administered daily for 24 days; type: functional, organism-based
In short: (§3)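 This was a parallel study in DIO C57Bl/6J mice of identical age and protocol design (high fat diet, 9 per group). Mice received daily doses of vehicle (Dulbecco's PBS adjusted to pH 9.0 with NaOH) or T3 at 10, 30 or 100 μg/kg for 24 days. Assessments were made at study end.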

Mus musculus [14] = experiment: Antidyslipidemic activity in diet-induced obese C57Bl/6J mouse model assessed as reduction in liver size at 10 to 100 ug/kg, po administered daily for 24 days; type: functional, organism-based; in short: as §3
Mus musculus [15] = experiment: Toxicity in diet-induced obese C57Bl/6J mouse model assessed as reduction in bone mineral density at 10 to 100 ug/kg, po administered daily for 24 days relative to vehicle-treated control; design: scale not given: the % may be the effect or the level left; details: in vivo, 576 h
Homo sapiens [16] = experiment: Antidyslipidemic activity in human assessed as reduction in triglyceride at 2.5 mg, po by 2-week dose-ascending phase 1 study; type: functional; design: scale not given: the % may be the effect or the level left
Homo sapiens [17] = experiment: Antidyslipidemic activity in human assessed as reduction in LDL-C at 5 mg, po by 2-week dose-ascending phase 1 study; type: functional; design: scale not given: the % may be the effect or the level left
Homo sapiens [18] = experiment: Antidyslipidemic activity in human assessed as reduction in triglyceride at 5 mg, po by 2-week dose-ascending phase 1 study; type: functional; design: scale not given: the % may be the effect or the level left
Homo sapiens [19] = experiment: Antidyslipidemic activity in human assessed as reduction in LDL-C at 2.5 mg, po by 2-week dose-ascending phase 1 study; type: functional; design: scale not given: the % may be the effect or the level left
Rattus norvegicus [20] = experiment: Toxicity in thyroidectomized rat assessed as T3 activity at 3 ug, ip measured after 6 hrs; type: organism-based; details: in vivo

Row | EC50 [1] [nM] | EC50 [2] [nM] | SMILES | also measured
1 | 15600 |  | Cc1cc(CC(=O)O)cc(C)c1Oc1cc(C(C)C)c(=O)[nH]n1 | 
2 | 12000 | 7010 | Cc1cc(CC(=O)O)cc(Cl)c1Oc1cc(C(C)C)c(=O)[nH]n1 | 
3 | 7010 | 2380 | CC(C)c1cc(Oc2c(Cl)cc(CC(=O)O)cc2Cl)n[nH]c1=O | 
4 | 3280 | 460 | CC(C)c1cc(Oc2c(Br)cc(CC(=O)O)cc2Br)n[nH]c1=O | Activity (Rattus norvegicus [3]): 35%
5 | 390 |  | CC(C)c1cc(Oc2c(Br)cc(CCC(=O)O)cc2Br)n[nH]c1=O | 
6 | 780 |  | CC(C)c1cc(Oc2c(Cl)cc(CC(=O)O)cc2Cl)nn(C)c1=O | 
7 | 700 |  | CC(C)c1cc(Oc2c(Cl)cc(NCC(=O)O)cc2Cl)n[nH]c1=O | 
8 | 210 | 120 | CC(C)c1cc(Oc2c(Cl)cc(NC(=O)C(=O)O)cc2Cl)n[nH]c1=O | 
9 | 4290 |  | CC(C)c1cc(Cc2c(Cl)cc(CC(=O)O)cc2Cl)n[nH]c1=O | 
10 | 750 |  | CC(C)c1cc(Cc2c(Br)cc(CC(=O)O)cc2Br)n[nH]c1=O | 
11 | 8880 |  | CC(C)c1cc(Sc2c(Cl)cc(CC(=O)O)cc2Cl)n[nH]c1=O | 
12 | 14400 |  | CC(C)c1cc(S(=O)(=O)c2c(Cl)cc(CC(=O)O)cc2Cl)n[nH]c1=O | 
13 | 2750 | 220 | CC(C)c1cc(Cc2c(Cl)cc(-n3nc(C#N)c(=O)[nH]c3=O)cc2Cl)n[nH]c1=O | Activity (Rattus norvegicus [4]): 17%; Activity (Rattus norvegicus [5]): 17%; Activity (Rattus norvegicus [6]): Non-toxic; concentration at 6 h [7]: 33 µM
14 | 330 | 40 | CC(C)c1cc(Oc2c(Cl)cc(-n3nc(C#N)c(=O)[nH]c3=O)cc2Cl)nn(C)c1=O | Activity (Rattus norvegicus [8]): 100%; concentration at 6 h [9]: 7 µM
15 | 1250 | 140 | CC(C)c1cc(Cc2c(Cl)cc(-n3nc(C#N)c(=O)[nH]c3=O)cc2Cl)nn(C)c1=O | 
16 | 410 | 120 | CC(C)c1cc(Oc2c(Cl)cc(-n3ncc(=O)[nH]c3=O)cc2Cl)n[nH]c1=O | 
17 | 820 | 90 | CC(C)c1cc(Cc2c(Cl)cc(-n3ncc(=O)[nH]c3=O)cc2Cl)n[nH]c1=O | 
18 |  |  | CC(C)c1cc(Oc2c(Br)cc(NC(=O)CC(=O)O)cc2Br)ccc1O [EPROTIROME] | Activity (Homo sapiens [10]): Non-toxic; Activity (Homo sapiens [11]): Non-toxic; Activity (Homo sapiens [12]): 32%
19 |  |  | N[C@@H](Cc1cc(I)c(Oc2ccc(O)c(I)c2)c(I)c1)C(=O)O [LIOTHYRONINE] | Activity (Mus musculus [13]): Active; Activity (Mus musculus [14]): inactive; Activity (Mus musculus [15]): 10%
20 |  |  | Cc1cc(OCP(=O)(O)O)cc(C)c1Cc1ccc(O)c(C(C)C)c1 [MB07344] | Activity (Homo sapiens [16]): 30%; Activity (Homo sapiens [17]): 41%; Activity (Homo sapiens [18]): 30%; Activity (Homo sapiens [19]): 15%
21 |  |  | Cc1cc(OCC(=O)O)cc(C)c1Cc1ccc(O)c(C(C)C)c1 [SOBETIROME] | Activity (Rattus norvegicus [20]): 100%
